Results as given in ChEMBL document CHEMBL3868593, “Chlojaponilactone B from Chloranthus japonicus: Suppression of Inflammatory Responses via Inhibition of the NF-κB Signaling Pathway” (J Nat Prod, 2016).
Activity calls are given as the source filed them. The rule behind the calls is not given here.

Experiments:
[1] = Antiinflammatory activity in mouse RAW264.7 cells assessed as inhibition of LPS-induced NO production pretreated for 30 mins followed by LPS stimulation for 24 hrs by Griess assay; format: functional, cell-based
Summary of the method: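 Cells seeded at 5 × 10^4 per well, grown 24 h, pretreated 30 min, then stimulated with 500 ng/mL LPS for 24 h; 0.5% DMSO vehicle in all wells; LPS-only and unstimulated blanks included; L-NIL as positive control. Medium reacted with Griess reagent, absorbance at 540 nm; IC50 reported.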

RAW264.7 [2] = assay: Inhibition of LPS-induced NF-kappaB (unknown origin) transactivation expressed in mouse RAW264.7 cells at 20 uM pretreated for 30 mins followed by LPS stimulation for 6 hrs by luciferase reporter gene assay; format: cell-based; details: Homo sapiens
Summary of the method: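 RAW 264.7/NF-κB-luc cells (RAW 264.7 stably carrying an NF-κB-driven luciferase reporter), kept in DMEM with 10% FBS, penicillin/streptomycin and 500 μg/mL G418. Seeded at 5 × 10^5 per well for 24 h, then compound for 30 min before LPS 500 ng/mL for 6 h; DMSO 0.5% vehicle, PDTC 20 μM positive control. Firefly luminescence read on lysates; means ± SD of three independent experiments.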

Mus musculus [3] = assay: Antiinflammatory activity in BALB/c mouse assessed as inhibition of TPA-induced ear edema applied topically pretreated for 30 mins followed by TPA exposure measured after 4 hrs; format: functional
Summary of the method: (§1)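 Topical dosing of right ear at 2.5, 5 or 10 mg/mL, 30 min before TPA; left ear given acetone only as solvent control; 1% hydrocortisone as positive control. Mice killed 4 h after TPA, 7 mm central punches taken from both ears and weighed; edema rate (%) = [(weight right − weight left)/weight left] × 100%. n = 8 mice per group.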

Mus musculus [4] = assay: Antiinflammatory activity in TPA-induced ear edema BALB/c mouse model assessed as reduction in epidermal hyperplasia applied topically pretreated for 30 mins followed by TPA exposure measured after 4 hrs by hematoxylin and eosin staining based light microscopic method; format: functional, tissue-based
Summary of the method: (§2)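 Right ear pretreated topically (2.5, 5, 10 mg/mL) 30 min before TPA for 4 h; left ear acetone only; 1% hydrocortisone as positive control. Ears fixed in 4% paraformaldehyde, paraffin-embedded, cut at 4 μm, H&E stained; representative area examined qualitatively by light microscopy at 200×; n = 8 mice per group.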

Mus musculus [5] = assay: Antiinflammatory activity in TPA-induced ear edema BALB/c mouse model assessed as reduction in inflammatory cell infilteration applied topically pretreated for 30 mins followed by TPA exposure measured after 4 hrs by hematoxylin and eosin staining based light microscopic method; format: functional, tissue-based; summary of the method: as §2
[6] = molecular target: Transcription factor p65 (Mus musculus) (UniProt Q04207); assay: Inhibition of LPS-induced NF-kappaB p65 subunit translocation into nucleus of mouse RAW264.7 cells at 10 uM pretreated for 30 mins followed by LPS stimulation for 3 hrs by DAPI staining based immunofluorescence assay; format: cell-based
Sequence of Transcription factor p65 (Mus musculus) (Q04207 whole entry): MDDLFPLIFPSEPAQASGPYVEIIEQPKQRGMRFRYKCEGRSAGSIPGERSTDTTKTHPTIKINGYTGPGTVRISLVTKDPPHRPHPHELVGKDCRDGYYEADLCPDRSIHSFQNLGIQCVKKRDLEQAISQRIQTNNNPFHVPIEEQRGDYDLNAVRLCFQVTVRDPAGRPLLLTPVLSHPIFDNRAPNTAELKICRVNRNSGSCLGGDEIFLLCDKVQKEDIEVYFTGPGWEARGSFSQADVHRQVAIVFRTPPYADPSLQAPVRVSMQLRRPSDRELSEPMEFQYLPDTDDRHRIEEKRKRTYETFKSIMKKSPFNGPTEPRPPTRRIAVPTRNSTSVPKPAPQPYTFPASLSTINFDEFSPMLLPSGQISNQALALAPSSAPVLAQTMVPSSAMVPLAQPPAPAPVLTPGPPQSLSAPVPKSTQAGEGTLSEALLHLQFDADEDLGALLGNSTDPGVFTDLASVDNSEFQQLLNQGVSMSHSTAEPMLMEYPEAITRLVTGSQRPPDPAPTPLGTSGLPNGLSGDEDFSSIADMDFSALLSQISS
Summary of the method: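 Cells at 1 × 10^5/mL plated overnight, pretreated 30 min, then LPS 500 ng/mL for 3 h; fixed in 4% formaldehyde, permeabilized with 1% Triton X-100, blocked in 5% BSA, anti-p65 (1:100) overnight at 4 °C, Alexa 594 secondary, DAPI nuclei. High-content imaging; nuclear minus cytoplasmic fluorescence; three independent experiments.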

Mus musculus [7] = assay: Antiinflammatory activity in TPA-induced ear edema BALB/c mouse model assessed as reduction in inflammatory cell infilteration at 10 mg/ml applied topically pretreated for 30 mins followed by TPA exposure measured after 4 hrs by hematoxylin and eosin staining based light microscopic method; format: functional, tissue-based; summary of the method: as §2
RAW264.7 [8] = assay: Inhibition of NF-kappaB in mouse RAW264.7 cells assessed as reduction in LPS-induced iNOS protein expression pretreated for 30 mins followed by LPS stimulation for 12 hrs by Western blot analysis; format: cell-based
Summary of the method: (§3)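 Cells 5 × 10^5 per well grown 24 h, serum-starved 12 h, pretreated 30 min, then LPS 500 ng/mL for 12 h. Lysates protein-normalized by BCA, 10% SDS-PAGE, PVDF, anti-iNOS or anti-COX-2 (1:1000) overnight at 4 °C, ECL detection; β-tubulin loading control.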

RAW264.7 [9] = assay: Inhibition of NF-kappaB in mouse RAW264.7 cells assessed as reduction in LPS-induced TNF-alpha level pretreated for 30 mins followed by LPS stimulation for 24 hrs by ELISA; format: cell-based
Summary of the method: (§4)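 Pretreatment at 0.3, 1, 3 or 9 μM for 30 min, then LPS 500 ng/mL for 24 h; culture supernatant assayed for TNF-α and IL-6 by ELISA kits; means ± SD of three independent experiments.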

Mus musculus [10] = assay: Antiinflammatory activity in BALB/c mouse assessed as inhibition of TPA-induced ear edema at 10 mg/ml applied topically pretreated for 30 mins followed by TPA exposure measured after 4 hrs; format: functional; summary of the method: as §1
RAW264.7 [11] = assay: Inhibition of NF-kappaB in mouse RAW264.7 cells assessed as reduction in LPS-induced degradation of IkappaB-alpha pretreated for 30 mins followed by LPS stimulation for 1 hr by Western blot analysis; format: cell-based
Summary of the method: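 Serum-starved (12 h) cells pretreated 30 min at 2.5, 5 or 10 μM or 0.5% DMSO, then LPS 500 ng/mL for 1 h; Western blot for IκB-α and phospho-IκB-α (1:1000, 4 °C overnight), ECL, β-tubulin loading control; bands quantified from three independent experiments.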

Mus musculus [12] = assay: Antiinflammatory activity in TPA-induced ear edema BALB/c mouse model assessed as reduction in epidermal hyperplasia at 10 mg/ml applied topically pretreated for 30 mins followed by TPA exposure measured after 4 hrs by hematoxylin and eosin staining based light microscopic method; format: functional, tissue-based; summary of the method: as §2
RAW264.7 [13] = assay: Inhibition of NF-kappaB in mouse RAW264.7 cells assessed as reduction in LPS-induced COX2 expression at 1 to 9 uM pretreated for 30 mins followed by LPS stimulation for 12 hrs by Western blot analysis; format: cell-based; summary of the method: as §3
RAW264.7 [14] = assay: Inhibition of NF-kappaB in mouse RAW264.7 cells assessed as reduction in LPS-induced IL-6 level pretreated for 30 mins followed by LPS stimulation for 24 hrs by ELISA; format: cell-based; summary of the method: as §4
RAW264.7 [15] = assay: Inhibition of LPS-induced NF-kappaB (unknown origin) transactivation expressed in mouse RAW264.7 cells pretreated for 30 mins followed by LPS stimulation for 6 hrs by luciferase reporter gene assay; format: cell-based; details: Homo sapiens
Summary of the method: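 RAW 264.7 line stably carrying NF-κB-driven firefly luciferase, maintained with 500 μg/mL G418; seeded 5 × 10^5 per well, 24 h, pretreated 30 min at 2.5–20 μM, then 500 ng/mL LPS for 6 h; 0.5% DMSO vehicle; 20 μM PDTC positive control. Lysate luminescence read; three independent experiments, means ± SD.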

Work on `C=C1[C@H]2C[C@H]2[C@]2(C)C=C3OC(=O)C(C)=C3C[C@@]12O` yielded an IC50 [1] of over 50 µM.

For `S=C(S)N1CCCC1`, the inhibition (RAW264.7 [2]) was “Active”.

Compound `C=C1[C@H]2C[C@H]2[C@@]2(C)[C@H]1CC1=C(C)C(=O)O[C@@]1(O)[C@H]2O` has an IC50 [1] of 35.4 µM.

`C=C1[C@H]2C[C@H]2[C@]2(C)C[C@@H]3OC(=O)C(C)=C3C[C@@H]12` gave an IC50 [1] of over 50 µM.

`CC1=C2CC3=C(CO)[C@H]4C[C@H]4[C@]3(C)C[C@@H]2OC1=O` [CHLORAJAPOLIDE C] showed an IC50 [1] of over 50 µM.

In the case of `C[C@]12CCC(=O)C=C1CC[C@@H]1[C@@H]2[C@@H](O)C[C@@]2(C)[C@H]1CC[C@]2(O)C(=O)CO` [HYDROCORTISONE], the “inhibition (INH)” value (Mus musculus [3]) is reported as 56.33%, the Activity (Mus musculus [4]) is reported as “Active” and the Activity (Mus musculus [5]) is reported as “Active”.

For `C=C1[C@H]2C[C@H]2[C@]2(C)C=C3OC(=O)C(C)=C3[C@H](OC(C)=O)[C@@H]12`, the inhibition [6] was “Active”, the Activity (Mus musculus [7]) was “Active” and the inhibition (RAW264.7 [8]) was “Dose-dependent effect”. For the same compound, the inhibition (Mus musculus [3]) was “Dose-dependent effect”, the inhibition (RAW264.7 [9]) was “Dose-dependent effect” and the inhibition at 10000 µg/mL (Mus musculus [10]) was 23.5%. The inhibition (RAW264.7 [11]) was “Dose-dependent effect”, the IC50 [1] was 1.4 µM and the Activity (Mus musculus [12]) was “Active”. The inhibition (RAW264.7 [13]) was “Active”, the inhibition (RAW264.7 [14]) was “Dose-dependent effect” and the inhibition (RAW264.7 [15]) was “Dose-dependent effect”.

`C=C1[C@H]2C[C@H]2[C@]2(C)[C@H](O)[C@]3(OC)OC(=O)C(C)=C3C[C@@H]12` showed an IC50 [1] of over 50 µM.

Compound `C=C1[C@H]2C[C@H]2[C@]2(C)C=C3OC(=O)C(C)=C3C[C@@H]12` [CHLORANTHALACTONE A] has an IC50 [1] of 33.2 µM.

With `C=C1[C@H]2C[C@H]2[C@]2(C)C[C@@H]3OC(=O)C(C)=C3C[C@]12O` [SARCANDRALACTONE A] the IC50 [1] was over 50 µM.

`C=C1[C@H]2C[C@H]2[C@]2(C)[C@H](O)[C@@]3(OC)OC(=O)C(C)=C3C[C@@H]12` gave an IC50 [1] of over 50 µM.

`CC(=N)NCCCC[C@H](N)C(=O)O` [L-NIL] showed an IC50 [1] of 7.5 µM.
